≈ marks a conversion by molar mass, not a printed value. Calls of active or inactive are those of the source. The rule behind the calls is not given here.
Key:
Candida albicans [1] = test: Microbicidal activity against Candida albicans ATCC 10231 assessed as inhibition of colony growth incubated for 48 hrs followed by replating and further incubated for 48 hrs; assay type: functional; conditions: ATCC 10231, 48 h
Escherichia coli [2] = test: Antimicrobial activity against Escherichia coli ATCC 8739 assessed as reduction in viable bacterial cell count at 8 times MIC incubated up to 120 mins by time kill assay relative to control; assay type: functional
Escherichia coli [3] = test: Antimicrobial activity against Escherichia coli ATCC 8739 assessed as reduction in viable bacterial cell count at 4 to 8 times MIC incubated for 40 to 60 mins by time kill assay relative to control; assay type: functional, organism-based
Escherichia coli [4] = test: Antimicrobial activity against Escherichia coli ATCC 8739 assessed as effect on bacterial morphology by measuring bacterial length at 1 to 8 times MIC incubated for 60 mins by surface electron microscopy (reference value: 2 micrometer); assay type: functional
Staphylococcus aureus [5] = test: Microbicidal activity against Staphylococcus aureus ATCC 6538 assessed as inhibition of colony growth incubated for 24 hrs followed by replating and further incubated for 24 hrs; assay type: functional; conditions: ATCC 6538, 24 h
Escherichia coli [6] = test: Antimicrobial activity against Escherichia coli ATCC 8739 assessed as reduction in viable bacterial cell count at 1 times MIC incubated up to 120 mins by time kill assay relative to control; assay type: functional
Enterococcus faecalis [7] = test: Antimicrobial activity against Enterococcus faecalis ATCC 29121 assessed as inhibition of microbial growth incubated for 24 hrs; assay type: functional; conditions: ATCC 29121, 24 h
In short: (§1)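 Broth microdilution. Strains grown overnight on TSA at 37°C, suspended to 10⁸ CFU/mL in Tryptone-Sel, then diluted to 10⁶ CFU/mL in double-strength Mueller-Hinton broth. Two-fold serial dilutions in sterile water (pH 7.4–7.7) mixed 1:1 with inoculum. Incubation 24 h at 37°C. MIC is the lowest concentration inhibiting growth. Duplicate wells, three independent experiments.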

Escherichia coli [8] = test: Antimicrobial activity against Escherichia coli ATCC 8739 assessed as increase in region of cellular aggregation at 1 to 8 times MIC incubated for 60 mins by surface electron microscopy; assay type: functional, organism-based
Enterococcus faecalis [9] = test: Microbicidal activity against Enterococcus faecalis ATCC 29121 assessed as inhibition of colony growth incubated for 24 hrs followed by replating and further incubated for 24 hrs; assay type: functional; conditions: ATCC 29121, 24 h
Pseudomonas aeruginosa [10] = test: Antimicrobial activity against Pseudomonas aeruginosa ATCC 9027 assessed as inhibition of microbial growth incubated for 24 hrs; assay type: functional; conditions: ATCC 9027, 24 h; in short: as §1
Escherichia coli [11] = test: Antimicrobial activity against Escherichia coli ATCC 8739 assessed as induction of spherical elements around bacteria at 1 to 8 times MIC incubated for 60 mins by surface electron microscopy; assay type: functional, organism-based
Candida albicans [12] = test: Antimicrobial activity against Candida albicans ATCC 10231 assessed as inhibition of microbial growth incubated for 48 hrs; assay type: functional; conditions: ATCC 10231, 48 h
In short: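 C. albicans grown 48 h on Sabouraud at 20–25°C, suspended to 10⁸ CFU/mL, then diluted to 10⁶ CFU/mL in double-strength Mueller-Hinton broth. Two-fold serial dilutions in water (pH 7.4–7.7) mixed 1:1 with inoculum. Incubation 48 h at 25°C. MIC is the lowest concentration inhibiting growth. Duplicate wells, three independent experiments.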

Escherichia coli [13] = test: Microbicidal activity against Escherichia coli ATCC 8739 assessed as inhibition of colony growth incubated for 24 hrs followed by replating and further incubated for 24 hrs; assay type: functional; conditions: ATCC 8739, 24 h
Bacillus subtilis [14] = test: Microbicidal activity against Bacillus subtilis ATCC 6633 assessed as inhibition of colony growth incubated for 24 hrs followed by replating and further incubated for 24 hrs; assay type: functional; conditions: ATCC 6633, 24 h
Escherichia coli [15] = test: Antimicrobial activity against Escherichia coli ATCC 8739 assessed as inhibition of microbial growth measured after 8 passes in presence of sublethal compound concentration concentrations; assay type: functional
[16] = Hemolytic activity in human RBC assessed as induction of hemolysis incubated for 1 hr; assay type: cell-based, Erythrocyte; conditions: red blood cells (erythrocytes), read-out: HD50
In short: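 Human RBCs washed in PBS and used at 5% packed cell volume, mixed 1:1 with two-fold serial dilutions in PBS (pH 7.4–7.7). Incubation 1 h at 37°C, then centrifugation at 1500g for 10 min at 5°C. Supernatant absorbance read at 490 nm against PBS (0%) and 1% SDS/Tris (100%) controls. HC50 from three independent experiments, double duplicate.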

Escherichia coli [17] = test: Antimicrobial activity against Escherichia coli ATCC 8739 assessed as induction of blisters and protruding vesicles on cell surface at 1 to 8 times MIC incubated for 60 mins by surface electron microscopy; assay type: functional, organism-based
Bacillus subtilis [18] = test: Antimicrobial activity against Bacillus subtilis ATCC 6633 assessed as inhibition of microbial growth incubated for 24 hrs; assay type: functional; conditions: ATCC 6633, 24 h; in short: as §1
Escherichia coli [19] = test: Induction of membrane depolarization in Escherichia coli ATCC 8739 incubated for 2 hrs by [DiSC3(5)] probe based fluorescence assay; assay type: functional, organism-based
In short: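 E. coli ATCC8739 grown 2 h at 37°C in Mueller-Hinton broth, washed and resuspended in 20 mM glucose/5 mM HEPES pH 7.2 to OD600 0.05. DiSC3(5) added at 0.6 µM final and preincubated at 37°C until fluorescence stabilized. Compound added at 0.19–12.5 µM final; fluorescence (ex 620, em 670 nm) followed over 30 min. Duplicate, three independent experiments.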

Pseudomonas aeruginosa [20] = test: Microbicidal activity against Pseudomonas aeruginosa ATCC 9027 assessed as inhibition of colony growth incubated for 24 hrs followed by replating and further incubated for 24 hrs; assay type: functional; conditions: ATCC 9027, 24 h
Staphylococcus aureus [21] = test: Antimicrobial activity against Staphylococcus aureus ATCC 6538 assessed as inhibition of microbial growth incubated for 24 hrs; assay type: functional; conditions: ATCC 6538, 24 h; in short: as §1
Escherichia coli [22] = test: Antimicrobial activity against Escherichia coli ATCC 8739 assessed as inhibition of microbial growth incubated for 24 hrs; assay type: functional; conditions: ATCC 8739, 24 h; in short: as §1

| Structure (SMILES) | MIC (Enterococcus faecalis [7]) [µM] | MIC (Pseudomonas aeruginosa [10]) [µM] | MIC (Candida albicans [12]) [µM] | MIC (Bacillus subtilis [18]) [µM] | MIC (Staphylococcus aureus [21]) [µM] | MIC (Escherichia coli [22]) | MBC (Candida albicans [1]) [µM] | MBC (Staphylococcus aureus [5]) [µM] | MBC (Enterococcus faecalis [9]) [µM] | MBC (Escherichia coli [13]) [µM] | MBC (Bacillus subtilis [14]) [µM] | MIC (Escherichia coli [15]) | HC50 at 1 h [16] [µM] | MBC (Pseudomonas aeruginosa [20]) [µM] | other results |
| --- | --- | --- | --- | --- | --- | --- | --- | --- | --- | --- | --- | --- | --- | --- | --- |
| CO/N=C(\C(=O)N[C@@H]1C(=O)N2C(C(=O)O)=C(COC(C)=O)CS[C@H]12)c1csc(N)n1 [CEFOTAXIME] |  |  |  |  |  | < 0.05 µg/mL |  |  |  |  |  | 0.8 µg/mL |  |  |  |
| CC(=O)N[C@@H](CCCCN)c1nc(C)sc1C(=O)N[C@@H](C)c1nc(C)sc1C(=O)N[C@@H](C)c1nc(CCCCN)sc1C(=O)N[C@@H](C)c1nc(C)sc1C(=O)N[C@@H](C)c1nc(CCCCN)sc1C(=O)N[C@@H](CCCCN)c1nc(C)sc1C(=O)N[C@@H](C)c1nc(CCCCN)sc1C(=O)N[C@@H](CCCCN)c1nc(C)sc1C(=O)N[C@@H](C)c1nc(C)sc1C(=O)N[C@@H](C)c1nc(C)sc1C(=O)N[C@@H](C)c1nc(CCCCN)sc1C(=O)N[C@@H](CCCCN)c1nc(C)sc1C(N)=O | > 150 | 100 | 50 | 0.8 | 100 | 5.2 µM | 62.5 (≈ 158 µg/mL) | > 100 | > 150 | 8.3 (≈ 21 µg/mL) | 0.8 (≈ 2.03 µg/mL) |  | > 100 | > 100 |  |
| CC(=O)N[C@@H](CCCCN)c1nc(C)sc1C(=O)N[C@@H](C)c1nc(CCCCN)sc1C(=O)N[C@@H](C)c1nc(C)sc1C(=O)N[C@@H](CCCCN)c1nc(C)sc1C(=O)N[C@@H](C)c1nc(CCCCN)sc1C(=O)N[C@@H](C)c1nc(C)sc1C(=O)N[C@@H](CCCCN)c1nc(C)sc1C(=O)N[C@@H](C)c1nc(CCCCN)sc1C(=O)N[C@@H](C)c1nc(C)sc1C(=O)N[C@@H](CCCCN)c1nc(C)sc1C(=O)N[C@@H](C)c1nc(CCCCN)sc1C(=O)N[C@@H](C)c1nc(C)sc1C(N)=O | > 150 | 3.9 | 3.7 | 0.5 | 26 | 1.6 µM | 3.7 (≈ 9.38 µg/mL) | 57 (≈ 144 µg/mL) | > 150 | 1.6 (≈ 4.06 µg/mL) | 0.5 (≈ 1.27 µg/mL) |  | > 100 | 5.2 (≈ 13.2 µg/mL) |  |

Further lines, with some results ahead:

| MIC (Enterococcus faecalis [7]) [µM] | MIC (Pseudomonas aeruginosa [10]) [µM] | MIC (Candida albicans [12]) [µM] | MIC (Bacillus subtilis [18]) [µM] | MIC (Staphylococcus aureus [21]) [µM] | MIC (Escherichia coli [22]) | Structure (SMILES) | MBC (Candida albicans [1]) [µM] | MBC (Staphylococcus aureus [5]) [µM] | MBC (Enterococcus faecalis [9]) [µM] | MBC (Escherichia coli [13]) [µM] | MBC (Bacillus subtilis [14]) [µM] | MIC (Escherichia coli [15]) | HC50 at 1 h [16] [µM] | MBC (Pseudomonas aeruginosa [20]) [µM] | other results |
| --- | --- | --- | --- | --- | --- | --- | --- | --- | --- | --- | --- | --- | --- | --- | --- |
| 20.8 | 4.2 | 6.2 | 0.6 | 3.1 | 1.8 µM | CC(=O)N[C@@H](CCCNC(=N)N)c1nc(C)sc1C(=O)N[C@@H](C)c1nc(CCCNC(=N)N)sc1C(=O)N[C@@H](C)c1nc(C)sc1C(=O)N[C@@H](CCCNC(=N)N)c1nc(C)sc1C(=O)N[C@@H](C)c1nc(CCCNC(=N)N)sc1C(=O)N[C@@H](C)c1nc(C)sc1C(=O)N[C@@H](CCCNC(=N)N)c1nc(C)sc1C(=O)N[C@@H](C)c1nc(CCCNC(=N)N)sc1C(=O)N[C@@H](C)c1nc(C)sc1C(=O)N[C@@H](CCCNC(=N)N)c1nc(C)sc1C(=O)N[C@@H](C)c1nc(CCCNC(=N)N)sc1C(=O)N[C@@H](C)c1nc(C)sc1C(N)=O | 6.2 (≈ 17.1 µg/mL) | 7.8 (≈ 21.5 µg/mL) | 25 (≈ 69 µg/mL) | 2.3 (≈ 6.34 µg/mL) | 0.8 (≈ 2.21 µg/mL) | Active | > 100 | 4.7 (≈ 13 µg/mL) | Activity (Escherichia coli [2]): 4.73 log10CFU/ml; Activity (Escherichia coli [3]): Active; Activity (Escherichia coli [4]): 1.3 um; Activity (Escherichia coli [6]): 0.95 log10CFU/ml; Activity (Escherichia coli [8]): Active; Activity (Escherichia coli [11]): Dose-dependent effect; Activity (Escherichia coli [17]): Active; Activity (Escherichia coli [19]): Dose-dependent effect |
| > 150 | 42 | 10.4 | 0.8 | > 150 | 5.2 µM | CC(=O)N[C@@H](CCCCN)c1nc(C)sc1C(=O)N[C@@H](C)c1nc(CCCCN)sc1C(=O)N[C@@H](C)c1nc(C)sc1C(=O)N[C@@H](CCCCN)c1nc(C)sc1C(=O)N[C@@H](C)c1nc(CCCCN)sc1C(=O)N[C@@H](C)c1nc(C)sc1C(=O)N[C@@H](CCCCN)c1nc(C)sc1C(=O)N[C@@H](C)c1nc(CCCCN)sc1C(=O)N[C@@H](C)c1nc(C)sc1C(N)=O | 10.4 (≈ 19.9 µg/mL) | > 150 | > 150 | 7.3 (≈ 14 µg/mL) | 0.8 (≈ 1.53 µg/mL) |  | > 100 | 83 (≈ 159 µg/mL) |  |
| 100 | 54 | 9.4 | 0.5 | 14.6 | 0.8 µM | CC(=O)N[C@@H](CCCNC(=N)N)c1nc(C)sc1C(=O)N[C@@H](C)c1nc(CCCNC(=N)N)sc1C(=O)N[C@@H](C)c1nc(C)sc1C(=O)N[C@@H](CCCNC(=N)N)c1nc(C)sc1C(=O)N[C@@H](C)c1nc(CCCNC(=N)N)sc1C(=O)N[C@@H](C)c1nc(C)sc1C(=O)N[C@@H](CCCNC(=N)N)c1nc(C)sc1C(=O)N[C@@H](C)c1nc(CCCNC(=N)N)sc1C(=O)N[C@@H](C)c1nc(C)sc1C(N)=O | 12.5 (≈ 26 µg/mL) | 16.5 (≈ 34.4 µg/mL) | > 100 | 0.8 (≈ 1.67 µg/mL) | 0.5 (≈ 1.04 µg/mL) |  | > 100 | 100 (≈ 208 µg/mL) |  |

— ChEMBL document CHEMBL4619808, “Tailoring the Physicochemical Properties of Antimicrobial Peptides onto a Thiazole-Based γ-Peptide Foldamer” (J Med Chem, 2020)
